A selection follows.
PGC1a Ac signal: raises PGC1a acetylation signal in U2OS cells; activation, % at 15.6 µM; AID 651723; 350,000 compounds, 0.21% hits; U2OS PGC1a acetylation AlphaScreen, overnight;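 active means every replicate reaching activation of at least 50%, whatever the mean replicate activation; inconclusive means replicates that disagree or another doubt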;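 further: hits raise the AlphaScreen acetylation signal above neutral controls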
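System: Flag-PGC1a/GCN5 U2OS cells | Quantity: 7000 cells/well | Times: Overnight compound treatment, 37 °C | Measured by: AlphaScreen proximity luminescence, anti-acetyl-lysine antibody | Dosing: One concentration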
G6PC hep suppr: PGC-1a acetylation activators affecting G6PC expression in hepatocytes. shares compounds with PGC1a Ac signal. primary mouse hepatocytes, G6PC mRNA qPCR, forskolin. G6PC suppression (normalized activity, % of positive control; higher = more suppression), % at 26 µM. 240 tested, under 10 active. AID 743463;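 active means dose curves showing G6PC suppression whose half-maximal dose is at most twice the top valid dose; inconclusive means flat curves with moderate negative activity, or unreliable fits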;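 further: G6PC expression relative to GAPDH housekeeping gene as delta delta Ct; 0% = median of neutral control wells and 100% = median of positive control wells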
PCK1 hep suppr: hepatocyte PCK1 expression change via PGC-1a acetylation activation; shares compounds with PGC1a Ac signal; primary mouse hepatocytes, PCK1 mRNA qPCR, forskolin-stimulated; PCK1 expression decrease, unspecified at 26 µM; 230 tested, under 10 active; AID 743465;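 active means compounds lowering PCK1 expression whose fitted half-maximal concentration is at most twice the top tested dose; inconclusive means flat fit with moderate opposite-direction effect, or poor fit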;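 further: values are delta delta Ct of PCK1 relative to GAPDH; higher delta delta Ct means lower PCK1 expression so positive values indicate hits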
Hep PGC-1a down: hepatocyte PGC-1a expression change via PGC-1a acetylation activation. shares compounds with PGC1a Ac signal. primary mouse hepatocytes, PGC-1a mRNA qPCR, forskolin; top dose 26 µM. max activity (PGC-1a expression decrease), %. 240 tested, under 10 active. AID 743467;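 active means compound lowering PGC-1a expression with fitted half-maximal concentration at most twice its top tested dose; inconclusive means flat curve with moderate opposite-direction effect, or poor fit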;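 further: 0% = neutral control wells median and 100% = positive control wells median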
Active calls of the source: *; ? = inconclusive; nt = no result given; [ ] = dose if it differs, or a comment.

SMILES	PGC1a Ac signal	G6PC hep suppr	PCK1 hep suppr	Hep PGC-1a down
O=C(N=Nc1c(O)[nH]c2ccccc12)c1cc(-c2cccs2)[nH]n1	-47.8	nt	nt	nt
CCC(=O)NCc1c(C)c(C)n(Cc2ccccc2)c1-n1cccc1	-43.1	nt	nt	nt
CC(c1ccccc1)C1CC(=O)N(c2ccc([N+](=O)[O-])cc2)C1=O (configuration not stated)	-40.9	nt	nt	nt
O=S(=O)(c1cccc(F)c1)N1CCN(Cc2cc3c(cc2Br)OCCO3)CC1	108.0*	1.2	53.2	112.1
CSc1ncccc1C(=O)N1CCN(C(=O)c2ccccc2)CC1	-43.6	nt	nt	nt
Cc1ccc(-c2ccc(C3[C@@H]4CN(C(=O)Nc5ccc(C(F)(F)F)cc5)C[C@H]3N4)cc2)cc1 (some centres not stated)	-69.7	nt	nt	nt
CC(C)NC(=S)N=Nc1c(O)[nH]c2ccc(C(C)C)cc12	-47.5	nt	nt	nt
O=C(CN1CCC(n2nnc3ccccc32)CC1)NCc1cccs1	191.8*	-14.8	-21.8	33.1
O=C1c2ccc(-c3ccc4c(c3)C(=O)N(CCCO)C4=O)cc2C(=O)N1CCCO	-69.8	nt	nt	nt
COc1ccc(OC)c(N(CC(=O)Nc2ccccc2)S(C)(=O)=O)c1	-42.7	nt	nt	nt
CCOC(=O)C1=C[C@@H](C(C)C)N(S(=O)(=O)c2ccc(C)cc2)[C@H]1c1ccc(C(F)(F)F)cc1	131.0*	-31.7	22	58.2
O=C(Nc1ccc(-c2noc(-c3cccs3)n2)cc1)c1cccnc1	136.7*	-24.0	10.8	?
CCN(CC)S(=O)(=O)c1ccc(C(=O)N(c2ccccc2)C2C=CS(=O)(=O)C2)cc1 (configuration not stated)	-46.1	nt	nt	nt
CCCCN(C(=O)CCC(=O)Nc1cc(C)on1)C(C(=O)NC1CCCC1)c1ccc(OC)cc1 (configuration not stated)	-45.5	nt	nt	nt
O=C(Nc1ccccc1-c1ccccc1)NC1CC2CCCC(C1)N2Cc1ccc(F)cc1 (configuration not stated)	-42.2	nt	nt	nt
Cn1ncc(C(=O)Nc2ccc(Cl)cc2)c1C(F)(F)F	-64.8	nt	nt	nt
C[C@@H]1CN([C@H](C)CO)C(=O)c2cc(N(C)C)ccc2O[C@@H](C)CCCCO[C@H]1CN(C)C(=O)Cc1ccccc1	119.4*	13.8[23.5 µM]	53.3[23.5 µM]	103.4
COC(=O)COc1c(/C=C\c2nc(O)c([N+](=O)[O-])c(=O)[nH]2)cccc1OC	-55.0	nt	nt	nt
CN1CCN(C(=O)C[C@@H]2CC[C@@H]3[C@H](COC[C@H](O)CN3CC3CCCCC3)O2)CC1	-47.1	nt	nt	nt
COc1ccc(/C=N/NC(=O)c2ccc(NC(=O)c3cccc([N+](=O)[O-])c3)cc2)c(OC)c1	-96.6	nt	nt	nt
Cc1ccc(-c2nnc(N3CCN(C(=O)COc4ccccc4)CC3)c3ccccc23)cc1	94.2*	360.4	nt	120.9
O=C(NCc1cccs1)c1ccc(Cl)c(S(=O)(=O)N2CCCC2)c1	?	128.8	nt	?
COc1ccc(Br)cc1CNc1ccccc1	-40.4	10.5	50	27.5
CCC(=O)Nc1cccc(C(=O)/C=C/c2ccccc2)c1	-40.6	nt	nt	nt
O=[N+]([O-])c1ccc(Oc2cccc(F)c2)c2ccncc12	-70.6	nt	nt	nt
SMILES	PGC1a Ac signal	G6PC hep suppr	PCK1 hep suppr	Hep PGC-1a down
CNC[C@H]1Oc2ncc(C#CC3CCCCC3)cc2C(=O)N([C@H](C)CO)C[C@H]1C	-41.2	nt	nt	nt
Cc1ccc(CNC(=O)CCS(=O)(=O)c2cc3c(cc2Cl)NC(=O)CO3)cc1	15.4	nt	nt	nt
CCN(CCNc1ccc(Cl)cc1[N+](=O)[O-])C(=O)c1cc([N+](=O)[O-])c(N(C)C)cc1OC	-51.5	nt	nt	nt
C=CCN(c1ccc(C(=O)Nc2ccc3c(c2)OCO3)cc1)S(C)(=O)=O	-92.7	nt	nt	nt
O=C(C(Cc1ccccc1)n1cccc1)N1CCN(c2ccccc2)CC1 (configuration not stated)	?	-81.0	-4.9	29.0
COC(=O)C(=Cc1ccc(OCc2ccc([N+](=O)[O-])cc2)c(OC)c1)C(=O)OC	-16.8	nt	nt	nt
COc1ccc(N(C(=O)c2snc(C(N)=O)c2N)C(C(=O)NC2CCCCC2)c2ccc(C)o2)cc1 (configuration not stated)	62.1*	-14.5	-44.9	37.1
COc1ccc(OC)c(CN2CCN(C(=O)c3ccc(NS(=O)(=O)c4cccc([N+](=O)[O-])c4)cc3)CC2)c1	-40.0	nt	nt	nt
O=C(N/N=C/c1ccc(OC2CSC2)cc1)c1ccc(CN2CCOCC2)cc1	-42.0	nt	nt	nt
CO[C@H]1CN(C)C(=O)c2cc(NC(=O)NC(C)C)ccc2OC[C@H](C)N(Cc2ccc(-c3ccccn3)cc2)C[C@@H]1C	-61.6	nt	nt	nt
COc1ccc(N(C(=O)c2snc(C(N)=O)c2N)C(C(=O)NC2CCCCC2)c2ccc(F)cc2)c(OC)c1 (configuration not stated)	?	-19.5[8 µM]	119	71.7
CCCCCSc1nnc(C)c(=O)[nH]1	-90.6	nt	nt	nt
CC(=O)Nc1nonc1-c1nc2ccccc2n1Cc1ccccc1	61.4*	-7.0	11.4	?
O=S(=O)(c1ccc(Cl)cc1)N1[C@@H]2CNC[C@H]1C2c1ccc(-c2cccc(F)c2)cc1 (some centres not stated)	80.4*	10.0	47.2	110.3
C[C@@H]1CN([C@@H](C)CO)C(=O)c2cccc(NC(=O)Nc3ccccc3)c2O[C@H]1CN(C)S(=O)(=O)c1cccs1	-54.4	nt	nt	nt
O=C(c1cccs1)N1CCN(c2nnc(-c3ccccc3)c3ccccc23)CC1	69.4*	18.7	-6.83[8 µM]	34.3
CC(C)N1CCc2c(sc(NC(=O)C3CCCCC3)c2C(N)=O)C1	-43.7	nt	nt	nt
CC(Oc1ccc(Cl)cc1Cl)c1nc(-c2ccc(NC(=O)c3cccnc3)cc2)no1 (configuration not stated)	88.4*	555.2	259	?
c1coc(CN(Cc2cccs2)Cc2nnnn2C2CCCCC2)c1	?	-10.4	70.4	?
O=S(=O)(c1ccc(Br)s1)N1CCN(Cc2ccc3c(c2)OCO3)CC1	-47.0	nt	nt	nt
O=C1CC2CS(=O)(=O)CC2N1c1ccc(Cl)cc1Cl (configuration not stated)	-56.4	nt	nt	nt
CC(=O)Nc1ccc(Nc2ncnc3c2cnn3-c2ccc(C)cc2C)cc1	131.3*	-72.7	nt	130.2
COc1ccc(-c2cn[nH]c2-c2ccc(O)cc2O)cc1	-42.1	nt	nt	nt
N#Cc1c(N)c(C(=O)c2ccccc2)n2ccccc12	-49.3	nt	nt	nt
CC(=O)c1cccc(NC(=O)Nc2cccnc2)c1	-50.3	nt	nt	nt
SMILES	PGC1a Ac signal	G6PC hep suppr	PCK1 hep suppr	Hep PGC-1a down
COc1ccc(CCN2C(=O)CC(C(C)c3ccccc3)C2=O)cc1OC (configuration not stated)	-45.4	nt	nt	nt
COc1cccc(N(CC(=O)N2CCN(Cc3ccccc3)CC2)S(C)(=O)=O)c1	-45.7	nt	nt	nt
Cc1cc(Cn2nc(C(=O)NCc3cccc(C(F)(F)F)c3)cc2-c2ccccc2)on1	78.0*	-60.2	?	30.4
Cc1c(NC(=O)COC(=O)c2ccccc2O)c(=O)n(-c2ccccc2)n1C	-56.8	nt	nt	nt
CCOc1ccc(C(C)=O)cc1N1C(=O)C2C3C=CC(C3=C(C)C)C2C1=O (configuration not stated)	-43.5	nt	nt	nt
CCCN(C)C[C@H]1Oc2cc(C#C[C@@H](C)O)ccc2S(=O)(=O)N([C@@H](C)CO)C[C@H]1C	-54.2	nt	nt	nt
CCN(CC)c1ccc(N)cc1S(=O)(=O)Nc1ccccc1OC	56.6*	-9.5	79.3	25.5
CCOC(=O)C1=CC[C@@H](c2ccc(F)cc2)N(S(=O)(=O)c2ccc(C)cc2)[C@H]1c1ccccc1	90.1*	nt	34.1	92.7
C[C@@H]1CN([C@@H](C)CO)C(=O)c2cc(-c3cccc(C#N)c3)cnc2O[C@H]1CN(C)C(=O)c1ccccn1	-57.5	nt	nt	nt
CCCOc1ccc(/C=C/C(=O)O)cc1OC	-61.6	nt	nt	nt
CCCCCCC1CC(=O)NC(=S)N1 (configuration not stated)	-62.8	nt	nt	nt
N#C[C@H]1[C@H](c2ccc(C#CC3CCCC3)cc2)[C@H](CO)N1C(=O)Cc1ccccn1	-58.9	nt	nt	nt

Bioassay records (PubChem)
